From ChEMBL document CHEMBL4689842, “EUbOPEN Chemogenomics Library wave 1” (2021)
“And” between values parts separate entries of the source, which are not always exact repeats. Equal entries are not always repeated.

Test system: U2OS
Experiment: Multiplex assay against U2OS
Assay type: toxicity, cell-based
Settings: human
Summary of the method: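 Compound was added to live cells that had been stained at seeding with Hoechst33342, BioTracker Green Microtubule Cytoskeleton Dye, MitoTracker Red and Annexin V Alexa Fluor 680, and imaging followed on a CQ1 microscope at 37°C and 5% CO2. CellPathfinder machine-learning gating divided cells into Hoechst high-intensity objects or normal cells, normal cells into healthy, pyknosed or fragmented nuclei, and pyknosed cells into mitotic or apoptotic. Tubulin, mitochondrial-mass and membrane-permeability phenotypes are per cents of healthy-nucleus cells.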

[1] = 12 h, 1 µM, compound concentration 1 uM, replicate 1
[2] = 12 h, 1 µM, compound concentration 1 uM, replicate 2
[3] = 12 h, 10 µM, compound concentration 10 uM, replicate 1
[4] = 12 h, 10 µM, compound concentration 10 uM, replicate 2
[5] = 24 h, 1 µM, compound concentration 1 uM, replicate 1
[6] = 24 h, 1 µM, compound concentration 1 uM, replicate 2
[7] = 24 h, 10 µM, compound concentration 10 uM, replicate 1
[8] = 24 h, 10 µM, compound concentration 10 uM, replicate 2
[9] = 48 h, 10 µM, compound concentration 10 uM, replicate 1
[10] = 48 h, 10 µM, compound concentration 10 uM, replicate 2

CNC(=O)c1nn(C)c2c1C(C)(C)Cc1cnc(Nc3ccc(N4CCN(C)CC4)cc3)nc1-2 [MILCICLIB]
Population Apoptotic (%) [1]: 39% | Population Fragmented Nuclei (%) [1]: 17% | Population Healthy Nuclei (%) [1]: 66% | Population Hoechst High Intensity Objects (%) [1]: 6% | Population Membrane Permeable-Phenotype (%) [1]: 25% | Population Mitochondria Different-Phenotype (%) [1]: 64% | Population Mitotic Cells (%) [1]: 60% | Population Normal (%) [1]: 93% | Population Pyknosed Nuclei (%) [1]: 15% | Population Tubulin-Different-Phenotype (%) [1]: 100% | Total Cell Count [1]: 194 | Population Apoptotic (%) [2]: 58% | Population Fragmented Nuclei (%) [2]: 18% | Population Healthy Nuclei (%) [2]: 69% | Population Hoechst High Intensity Objects (%) [2]: 18% | Population Membrane Permeable-Phenotype (%) [2]: 12% | Population Mitochondria Different-Phenotype (%) [2]: 76% | Population Mitotic Cells (%) [2]: 41% | Population Normal (%) [2]: 81% | Population Pyknosed Nuclei (%) [2]: 12% | Population Tubulin-Different-Phenotype (%) [2]: 90% | Total Cell Count [2]: 163 | Population Apoptotic (%) [3]: 60% and 50% and 62% | Population Fragmented Nuclei (%) [3]: 16% and 20% and 13% | Population Healthy Nuclei (%) [3]: 49% and 42% and 64% | Population Hoechst High Intensity Objects (%) [3]: 7% and 10% and 5% | Population Membrane Permeable-Phenotype (%) [3]: 20% and 15% and 29% | Population Mitochondria Different-Phenotype (%) [3]: 95% and 98% and 57% | Population Mitotic Cells (%) [3]: 40% and 50% and 37% | Population Normal (%) [3]: 92% and 89% and 94% | Population Pyknosed Nuclei (%) [3]: 33% and 37% and 21% | Population Tubulin-Different-Phenotype (%) [3]: 98% and 100% and 99% | Total Cell Count [3]: 208 and 243 and 221 | Population Apoptotic (%) [4]: 73% and 55% | Population Fragmented Nuclei (%) [4]: 12% and 8% | Population Healthy Nuclei (%) [4]: 54% and 68% and 62% | Population Membrane Permeable-Phenotype (%) [4]: 28% and 25% and 24% | Population Mitochondria Different-Phenotype (%) [4]: 100% and 76% | Population Mitotic Cells (%) [4]: 26% and 44% | Population Normal (%) [4]: 90% and 85% and 97% | Population Pyknosed Nuclei (%) [4]: 25% and 19% and 29% | Population Tubulin-Different-Phenotype (%) [4]: 91% | Total Cell Count [4]: 122 and 87 and 65 | Population Apoptotic (%) [5]: 85% | Population Fragmented Nuclei (%) [5]: 17% | Population Healthy Nuclei (%) [5]: 54% | Population Hoechst High Intensity Objects (%) [5]: 11% | Population Membrane Permeable-Phenotype (%) [5]: 33% | Population Mitochondria Different-Phenotype (%) [5]: 92% | Population Mitotic Cells (%) [5]: 14% | Population Normal (%) [5]: 88% | Population Pyknosed Nuclei (%) [5]: 27% | Population Tubulin-Different-Phenotype (%) [5]: 100% | Total Cell Count [5]: 186 | Population Apoptotic (%) [6]: 86% | Population Fragmented Nuclei (%) [6]: 20% | Population Healthy Nuclei (%) [6]: 60% | Population Hoechst High Intensity Objects (%) [6]: 23% | Population Membrane Permeable-Phenotype (%) [6]: 22% | Population Mitochondria Different-Phenotype (%) [6]: 83% | Population Mitotic Cells (%) [6]: 13% | Population Normal (%) [6]: 76% | Population Pyknosed Nuclei (%) [6]: 18% | Population Tubulin-Different-Phenotype (%) [6]: 87% | Total Cell Count [6]: 160 | Population Apoptotic (%) [7]: 78% and 87% and 84% | Population Fragmented Nuclei (%) [7]: 20% and 22% and 15% | Population Healthy Nuclei (%) [7]: 27% and 32% and 52% | Population Hoechst High Intensity Objects (%) [7]: 15% and 11% | Population Membrane Permeable-Phenotype (%) [7]: 40% and 25% and 36% | Population Mitochondria Different-Phenotype (%) [7]: 100% and 93% | Population Mitotic Cells (%) [7]: 21% and 12% and 15% | Population Normal (%) [7]: 84% and 88% | Population Pyknosed Nuclei (%) [7]: 51% and 45% and 32% | Population Tubulin-Different-Phenotype (%) [7]: 100% and 95% and 96% | Total Cell Count [7]: 235 and 238 and 280 | Population Apoptotic (%) [8]: 66% and 83% and 86% | Population Fragmented Nuclei (%) [8]: 9% and 14% | Population Healthy Nuclei (%) [8]: 49% and 64% and 61% | Population Hoechst High Intensity Objects (%) [8]: 12% and 13% and 18% | Population Membrane Permeable-Phenotype (%) [8]: 56% and 31% and 62% | Population Mitochondria Different-Phenotype (%) [8]: 82% | Population Mitotic Cells (%) [8]: 33% and 16% and 13% | Population Normal (%) [8]: 87% and 86% and 81% | Population Pyknosed Nuclei (%) [8]: 40% and 21% and 28% | Population Tubulin-Different-Phenotype (%) [8]: 93% | Total Cell Count [8]: 78 and 113 and 118 | Population Apoptotic (%) [9]: 86% and 85% | Population Fragmented Nuclei (%) [9]: 29% and 24% | Population Healthy Nuclei (%) [9]: 9% and 15% | Population Hoechst High Intensity Objects (%) [9]: 15% and 20% | Population Membrane Permeable-Phenotype (%) [9]: 26% and 55% | Population Mitochondria Different-Phenotype (%) [9]: 100% | Population Mitotic Cells (%) [9]: 13% and 14% | Population Normal (%) [9]: 84% and 79% | Population Pyknosed Nuclei (%) [9]: 61% and 59% | Population Tubulin-Different-Phenotype (%) [9]: 89% | Total Cell Count [9]: 315 and 232 | Population Apoptotic (%) [10]: 76% and 84% | Population Fragmented Nuclei (%) [10]: 11% and 10% | Population Healthy Nuclei (%) [10]: 38% and 52% | Population Hoechst High Intensity Objects (%) [10]: 30% and 27% | Population Membrane Permeable-Phenotype (%) [10]: 87% and 71% | Population Mitochondria Different-Phenotype (%) [10]: 97% | Population Mitotic Cells (%) [10]: 23% and 15% | Population Normal (%) [10]: 70% and 72% | Population Pyknosed Nuclei (%) [10]: 50% and 37% | Population Tubulin-Different-Phenotype (%) [10]: 100% and 95% | Total Cell Count [10]: 118 and 104
